Rows were chosen to be rich in hits. Some 4.6% of all compounds tested hit in one or more screens of this group.
PolyA inhibitor = blocks polyadenylation in yeast reporter cells; hit rate 0.02% among 300,000; S. cerevisiae SKY197-pL101 polyadenylation reporter, beta-gal luminescence; efflux-impaired pdr1/pdr3 knockout yeast; score 100 = 6 SD above DMSO; activity score, % at 12 µM;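 active = lowest replicate activity score at least 50, where 100 means six control SD above control mean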;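 note: yeast exposed to compound for 9 h at 30 °C; higher score means more reporter readthrough which indicates perturbed polyadenylation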
ALR inh = blocks human ALR sulfhydryl oxidase activity | purified ALR, DTT oxidation, H2O2 HRP-luminol luminescence | AID 485317 | hit rate 3.8% among 290,000 | inhibition, % (no concentration beside the values) | P55789;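 active = mean replicate inhibition above about 79%, with every replicate also reaching it, limit read from the data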
NLRP3 yeast inh = blocks the NALP3 inflammasome reconstituted in yeast. inhibition, % at 10 µM. Yeast reconstituted NLRP3/ASC/caspase-1, beta-gal luminescence, 24 h. hit rate 0.39% among 330,000;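 active = inhibition of 50% or more; inactive = inhibition below 50%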;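 note: plate controls were induced DMSO wells for no effect and uninduced yeast grown without galactose for full effect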
NALP1 yeast inh = inhibitors of NALP1 inflammasome in yeast. S. cerevisiae NALP1/ASC/caspase-1 growth, X-gal OD620, 72 h. inhibition, % at 10 µM. hit rate 0.61% among 280,000. AID 2071; in the data active = inhibition mostly above about 24%, no sharp cut-off; inactive = mostly below about 32%
Arrestin-AP2 inh = inhibitors of human beta-arrestin and AP2 interaction; FITC-arrestin peptide / GST-AP2 beads, flow cytometry; AP2 beta2 appendage carries R879A mutation; inhibition, % at 10 µM; AID 504490; hit rate 0.31% among 340,000;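 active = inhibition above a set limit, near 3 SD of compounds lacking own fluorescence, cut at about 54% in these data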;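 note: plate controls were DMSO wells for no effect and 5 µM unlabelled arrestin peptide for full effect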
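Test system: GST-tagged AP2 beta2-adaptin appendage (R879A) on 4 µm glutathione beads; also added: fluorescein-tagged arrestin peptide at 50 nM final; timing: 12 min plus 1 h, RT; signal: flow cytometry, FL1 (488/535 nm); read-out: percent drop in bead-associated FITC signal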
DSG3 Ab inh = human desmoglein-3 autoantibody binding inhibition; DSG3-coupled beads, scFv-anti-DSG3-GFP binding, flow cytometry; hits give low values; P32926; binding (percent of control), % at 10 µM; hit rate 0.48% among 310,000;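 active = binding more than 3 SD below its plate's average and above zero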;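 note: hits lower antibody fragment binding to DSG3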
Target sequence (P32926 whole entry, looked up, the tested form may be a part): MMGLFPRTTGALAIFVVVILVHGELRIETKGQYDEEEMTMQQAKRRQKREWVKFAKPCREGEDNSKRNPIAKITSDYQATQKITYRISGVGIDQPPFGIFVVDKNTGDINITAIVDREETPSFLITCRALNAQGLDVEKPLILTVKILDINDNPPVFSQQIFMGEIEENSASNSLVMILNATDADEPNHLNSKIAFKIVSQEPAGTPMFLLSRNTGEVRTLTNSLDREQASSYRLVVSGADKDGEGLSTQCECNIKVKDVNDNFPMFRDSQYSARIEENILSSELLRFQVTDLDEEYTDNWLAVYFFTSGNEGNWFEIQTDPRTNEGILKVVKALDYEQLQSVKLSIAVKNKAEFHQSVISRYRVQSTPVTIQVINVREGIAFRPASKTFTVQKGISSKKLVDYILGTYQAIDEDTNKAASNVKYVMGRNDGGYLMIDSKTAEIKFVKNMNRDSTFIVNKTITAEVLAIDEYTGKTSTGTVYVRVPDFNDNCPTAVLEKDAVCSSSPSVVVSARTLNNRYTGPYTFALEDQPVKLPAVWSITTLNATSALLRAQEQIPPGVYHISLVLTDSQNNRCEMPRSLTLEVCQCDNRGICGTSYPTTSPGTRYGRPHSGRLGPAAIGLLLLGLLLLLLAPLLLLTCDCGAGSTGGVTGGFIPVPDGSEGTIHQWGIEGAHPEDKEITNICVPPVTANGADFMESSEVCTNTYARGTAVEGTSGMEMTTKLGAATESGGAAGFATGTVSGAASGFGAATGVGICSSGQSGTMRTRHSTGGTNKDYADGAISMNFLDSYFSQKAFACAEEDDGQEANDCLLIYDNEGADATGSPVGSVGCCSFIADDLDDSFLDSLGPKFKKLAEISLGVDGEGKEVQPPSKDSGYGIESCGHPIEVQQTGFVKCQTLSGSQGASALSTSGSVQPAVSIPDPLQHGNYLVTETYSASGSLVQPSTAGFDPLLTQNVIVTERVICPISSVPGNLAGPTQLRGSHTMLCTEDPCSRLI
* marks the source's active call; other numbers are inactive results.

Results for C=C(C)CN=CC1(C)CCC(C)=CO1 (configuration not stated) ?
Arrestin-AP2 inh: 35; DSG3 Ab inh: 97

Results for OCCNc1nc(N2CCN(c3ccccc3)CC2)nc2ccccc12 ?
PolyA inhibitor: -1; ALR inh: 98*; NLRP3 yeast inh: 20; NALP1 yeast inh: -1; Arrestin-AP2 inh: 7; DSG3 Ab inh: 92

How did Cc1ccc(-c2nc(CS(=O)CC(=O)NCCCN3CCN(Cc4ccccc4)CC3)c(C)o2)cc1 (configuration not stated) do in these assays?
PolyA inhibitor: -6; ALR inh: 99*; NLRP3 yeast inh: -9; NALP1 yeast inh: -3; Arrestin-AP2 inh: 13; DSG3 Ab inh: 94

How did CC1=C(C(=O)N2CCOCC2)CC(CC(=O)NCCCCc2ccccc2)C(=O)N1CCC1=CCCCC1 (configuration not stated) do in these assays?
DSG3 Ab inh: 100

Results for N#Cc1nc(-c2ccco2)oc1NCCc1ccccc1 ?
PolyA inhibitor: -21; ALR inh: 98*; NLRP3 yeast inh: 46; NALP1 yeast inh: 3; Arrestin-AP2 inh: -1

What do the screens show for `O=C(CSc1nccn(-c2cccc(F)c2)c1=O)Nc1ccc(Cl)cc1F`?
PolyA inhibitor: -23; ALR inh: 99*; NLRP3 yeast inh: 25; NALP1 yeast inh: 15; Arrestin-AP2 inh: -1; DSG3 Ab inh: 98

What do the screens show for `CCOC(=O)C(C)Sc1ncnc2c1nnn2-c1ccc(F)cc1` (configuration not stated)?
PolyA inhibitor: 21; ALR inh: 96*; NLRP3 yeast inh: 18; NALP1 yeast inh: 0; Arrestin-AP2 inh: -55; DSG3 Ab inh: 95

What do the screens show for `S=C(Nc1ccccc1)NC1CCN(Cc2ccccc2)CC1`?
PolyA inhibitor: 17; ALR inh: 4; NLRP3 yeast inh: 20; NALP1 yeast inh: -14; Arrestin-AP2 inh: -10; DSG3 Ab inh: 98

How did Fc1ccc(-c2n[nH]c(=S)n2Cc2ccccc2)cc1 do in these assays?
PolyA inhibitor: -4; ALR inh: 5; NLRP3 yeast inh: 5; NALP1 yeast inh: -2; Arrestin-AP2 inh: 35; DSG3 Ab inh: 95

Results for CCOC(=O)C1=C(C)Nc2ccccc2N=C1NC(=O)c1cc(C)on1 ?
ALR inh: -3; NLRP3 yeast inh: 13; Arrestin-AP2 inh: 3

Results for O=C1CSC(=S)N1/N=C/c1ccc(O)c(O)c1O ?
PolyA inhibitor: 2; NLRP3 yeast inh: 27; NALP1 yeast inh: -8; Arrestin-AP2 inh: 57*; DSG3 Ab inh: 83

How did Cc1ccc(S(=O)(=O)N(C)C[C@H]2OCc3cn(nn3)CCCC(=O)N([C@H](C)CO)C[C@@H]2C)cc1 do in these assays?
DSG3 Ab inh: 98

What do the screens show for `Cc1cc(S(=O)(=O)Nc2ccc(C(=O)NCCN3CCOCC3)cc2)ccc1F`?
DSG3 Ab inh: 106

What do the screens show for `CCOc1ccc(CCNC(=O)COn2nnc3ccc(S(=O)(=O)N4CCOCC4)cc32)cc1OCC`?
PolyA inhibitor: 19; ALR inh: -11; NLRP3 yeast inh: 4; Arrestin-AP2 inh: 28; DSG3 Ab inh: 98

How did Cc1cc(C)nc(NC(=NCCc2c[nH]c3ccccc23)NC(=O)Nc2ccccc2)n1 do in these assays?
PolyA inhibitor: 4; ALR inh: 21; NLRP3 yeast inh: 1; NALP1 yeast inh: 21; Arrestin-AP2 inh: 1; DSG3 Ab inh: 98

How did COc1ccc(C(=O)CCC(=O)N2CCN(c3ccc(C)cc3)C(C)C2)cc1 (configuration not stated) do in these assays?
PolyA inhibitor: 6; ALR inh: 99*; NLRP3 yeast inh: 16; NALP1 yeast inh: 2; Arrestin-AP2 inh: -1

What do the screens show for `COc1cccc(C(C2=C(O)CC(C)(C)CC2=O)C2C(=O)CC(C)(C)CC2=O)c1` (configuration not stated)?
PolyA inhibitor: 3; ALR inh: 98*; NLRP3 yeast inh: 1; NALP1 yeast inh: 32; Arrestin-AP2 inh: -1; DSG3 Ab inh: 118

What do the screens show for `Cc1ccccc1NC(=O)CSc1nc2cc3c(cc2cc1C)CCC3`?
PolyA inhibitor: 18; ALR inh: -3; NLRP3 yeast inh: 10; NALP1 yeast inh: 4; Arrestin-AP2 inh: 6; DSG3 Ab inh: 102

Results for O=C(NCc1cccc(Cl)c1)C1CCCO1 (configuration not stated) ?
PolyA inhibitor: 3; ALR inh: 5; NLRP3 yeast inh: 8; NALP1 yeast inh: 32*; Arrestin-AP2 inh: -7; DSG3 Ab inh: 113

What do the screens show for `CC(=O)N1CCN(c2ccc(NCc3ccc(C)s3)cc2)CC1`?
PolyA inhibitor: -11; ALR inh: 99*; NLRP3 yeast inh: 29; NALP1 yeast inh: 8; Arrestin-AP2 inh: 16; DSG3 Ab inh: 102

Results for Cc1nn(-c2ccccc2)cc1/C=N/NC(N)=S ?
PolyA inhibitor: -3; ALR inh: 97*; NLRP3 yeast inh: 13; NALP1 yeast inh: 3; Arrestin-AP2 inh: 14; DSG3 Ab inh: 105

What do the screens show for `COCCNC(=O)/C(C#N)=C/c1ccc(OC(=O)c2cccs2)c(OC)c1`?
PolyA inhibitor: -13; NALP1 yeast inh: -34; Arrestin-AP2 inh: -6

Results for O=[N+]([O-])c1cc([N+](=O)[O-])c2nonc2c1Nc1ccccc1O ?
PolyA inhibitor: -10; ALR inh: 99*; NLRP3 yeast inh: 36; NALP1 yeast inh: 15; Arrestin-AP2 inh: 0; DSG3 Ab inh: 104

Results for CCc1ncc(CN2CCCC(C(=O)Nc3ccc(-c4cscn4)cc3)C2)cn1 (configuration not stated) ?
PolyA inhibitor: -5; ALR inh: -6; NLRP3 yeast inh: 15; NALP1 yeast inh: 18; Arrestin-AP2 inh: 10; DSG3 Ab inh: 103

What do the screens show for `Cc1ccc(C(=O)N2CCN=C2SCc2ccc([N+](=O)[O-])cc2)cc1`?
PolyA inhibitor: -37; ALR inh: 99*; NLRP3 yeast inh: -19; NALP1 yeast inh: 19; Arrestin-AP2 inh: -15; DSG3 Ab inh: 99

What do the screens show for `c1cn2c(NC3CCCC3)c(-c3ccc(N4CCOCC4)cc3)nc2cn1`?
PolyA inhibitor: -13; ALR inh: 99*; NLRP3 yeast inh: 5; NALP1 yeast inh: -25; Arrestin-AP2 inh: -3; DSG3 Ab inh: 82

What do the screens show for `CCOC(=O)c1cc(C#N)c(SCC(=O)Nc2ccc(C(C)=O)cc2)[nH]c1=O`?
PolyA inhibitor: 6; ALR inh: 99*; NLRP3 yeast inh: 6; NALP1 yeast inh: -12; Arrestin-AP2 inh: 10; DSG3 Ab inh: 98

What do the screens show for `CCn1c(-c2ccccc2)csc1=Nc1ccc(O)cc1`?
PolyA inhibitor: -6; ALR inh: 99*; NLRP3 yeast inh: 26; NALP1 yeast inh: 13; Arrestin-AP2 inh: 23; DSG3 Ab inh: 88

How did Cc1c(C(=O)NNC(=S)NCc2ccc(Cl)cc2)oc2ccccc12 do in these assays?
PolyA inhibitor: 0; ALR inh: -6; NLRP3 yeast inh: 9; NALP1 yeast inh: 2; Arrestin-AP2 inh: 7; DSG3 Ab inh: 97

What do the screens show for `O=C1C(=C(I)I)c2ccccc2-c2ccccc21`?
Arrestin-AP2 inh: 16
